# Compounds with a hit are over-represented: about 2.8% of the library has one in this group of screens.
# SR-BI HDL uptake = blocks mouse SR-BI lipid uptake from DiI-HDL. inhibition, % at 12.5 µM. 320,000 tested, 0.96% active. ldlA[mSR-BI] CHO cells, DiI-HDL uptake fluorescence, 3 h. Q61009;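 active = mean replicate inhibition of at least 70% and a set share of replicates each scoring 70 or more; inconclusive = meets just one of the two criteria; inactive = fails both criteria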;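 note: 0% = median of neutral control wells and 100% = median of positive control wells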
# Target sequence (Q61009 whole entry, looked up): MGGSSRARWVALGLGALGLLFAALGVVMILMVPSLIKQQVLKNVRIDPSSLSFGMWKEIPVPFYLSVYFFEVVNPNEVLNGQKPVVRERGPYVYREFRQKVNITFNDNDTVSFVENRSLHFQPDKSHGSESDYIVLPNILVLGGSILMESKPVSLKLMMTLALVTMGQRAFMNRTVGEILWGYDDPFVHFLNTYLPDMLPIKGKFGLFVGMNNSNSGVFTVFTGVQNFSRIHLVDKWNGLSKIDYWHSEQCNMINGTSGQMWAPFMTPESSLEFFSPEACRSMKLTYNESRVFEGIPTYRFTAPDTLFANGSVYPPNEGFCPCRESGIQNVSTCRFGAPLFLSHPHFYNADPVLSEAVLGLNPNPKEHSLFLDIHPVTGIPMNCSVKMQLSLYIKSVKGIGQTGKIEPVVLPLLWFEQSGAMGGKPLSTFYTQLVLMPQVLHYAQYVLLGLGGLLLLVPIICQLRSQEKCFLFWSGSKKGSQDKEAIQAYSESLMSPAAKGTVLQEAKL
# SR-BI DiI-HDL act = enhances SR-BI lipid uptake from DiI-HDL. CHO ldlA[mSR-BI] cells, DiI-HDL uptake fluorescence, 3 h; 100 = double the neutral-control signal. activation, % at 12.5 µM. 320,000 tested, 0.096% active. AID 504775;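 active = mean replicate activation of at least 60% and every replicate at or above 60%; inconclusive = mean or all-replicate condition met, but not both; inactive = mean below 60% and not all replicates reaching 60%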;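 note: 0% = median plate neutral-control signal and 100% = twice that signal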
#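 Test system: SR-BI-overexpressing, LDLR-lacking CHO cells. Measured by: DiI fluorescence, bottom read. Medium: Ham's F12 with 0.5% BSA, HEPES 25 mM, pH 7.4. Timing: 3 h uptake period with compound, 37 °C.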
# dFosB act-1 = mouse delta FosB homodimer activation | purified delta FosB, TAMRA-CDK5 oligo fluorescence polarization; percent of positive-control signal above neutral wells | P13346 | activation, % at 25 µM | 340,000 tested, 0.99% active;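 active = mean activation above about 17%, with every replicate also reaching it, limit read from the data, passing the limit was not always enough; inconclusive = only one of the two conditions met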
# CAL PDZ FP-1 = human CAL PDZ-peptide interaction inhibition; purified CAL PDZ, TMR-peptide fluorescence polarization, 1 h; inhibition, % at 20 µM; 330,000 tested, 0.02% active;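 active = highest replicate inhibition of at least 40%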;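 note: plate controls were DMSO neutral control wells for no effect and unlabeled competitor peptide control wells for full effect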
#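 Assay system – tagged CAL PDZ protein CerCALP, purified · Timing – 1 h at RT · Compound – single point, 20 µM · Measured by – fluorescence polarization from S- and P-plane intensities, G-factor corrected · Evaluation – inhibition from polarization loss · Probe or stimulus – TMR reporter peptide T*-PRC34 · Buffer or medium – pH 7.4 phosphate-saline buffer, reducing agent, detergent, IgG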
# CAL PDZ FP-2 = CAL PDZ (human) peptide binding inhibition; Q9HD26; purified CAL PDZ, TMR-peptide fluorescence polarization, 1 h; inhibition, % at 24.9 µM; 300,000 tested, 0.92% active;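 active = mean inhibition of at least 30% with at least half of replicates also reaching 30%; inconclusive = no clear call, values can overlap the other calls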;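 note: 0% = DMSO neutral control and 100% = excess unlabeled competitor peptide PRC23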
# dFosB act-2 = enhances mouse delta FosB homodimer binding to DNA | AID 588690 | activation, % at 24.9 µM | 2,400 tested, under 10 active | purified delta FosB, TAMRA-CDK5 oligo fluorescence polarization; normalised: neutral wells 0, positive control 100 | shares compounds with dFosB act-1;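 active = highest replicate activation at or above 34% and every replicate reaching that threshold; inconclusive = meets only one of the two criteria; inactive = meets neither criterion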;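 note: higher polarization means more probe DNA bound by delta FosB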
# * hit, by the source's call; u = inconclusive; x = no result given.
SMILES,SR-BI HDL uptake,SR-BI DiI-HDL act,dFosB act-1,CAL PDZ FP-1,CAL PDZ FP-2,dFosB act-2
O=c1[nH]c(C2CCN(S(=O)(=O)c3ccc4c(c3)OCCO4)CC2)nc2c1nnn2Cc1cccc(F)c1,x,x,-3,-2,-4,x
O=C(Cc1ccc(S(=O)(=O)N2CCCCC2)s1)Nc1cccc2ccccc12,-4,4,3,0,0,x
COCCCNC(=O)CN(c1cccc(Cl)c1C)S(C)(=O)=O,-29,29,-2,-1,0,x
CCn1c(SCC(=O)N/N=C/c2ccc(O)c(OC)c2)nc2ccccc21,-22,22,2,-3,-2,x
CC1CC(C)CN(C(=O)Cn2c(SCC(=O)N3CCc4ccccc4C3)nc3ccccc32)C1 (stereo not drawn),31,-31,24*,-1,1,6
CCCCn1c(SCC(=O)Nc2oc(C)c3c(C)n[nH]c(=O)c23)nc2cc(S(N)(=O)=O)ccc21,-8,8,0,-1,x,x
Cc1sc2ncnc(OCC(=O)Nc3ccc4c(c3)OCCO4)c2c1C,-2,2,-6,-1,-4,x
CCOc1ccc2[nH]c3c(=O)n(CCc4ccc(OC)cc4)cnc3c2c1,7,27,18*,-1,-1,-1
S=C(Nc1ccc(Cl)cc1)c1nc2ccccc2[nH]1,123*,-123,29*,-1,-6,1
Cc1ccc(NC(=O)NNC(=O)c2cc3ccccc3cc2O)cc1C,2,-2,54*,0,-3,4
COc1cccc(C(=O)Nc2ccc3c(c2)C(=O)NC3=O)c1,x,x,23*,-2,x,3
Cc1cccc(OCC(=O)N/N=C\C=C\c2ccc3c(c2)OCO3)c1C,-3,3,38*,0,x,1
Cc1ccc(CNC(=O)c2cc3c(=O)n4ccccc4nc3n(Cc3ccco3)c2=N)cc1,6,-6,25*,-1,0,0
Cc1ccc(C(C)C)c(OCC(=O)Nc2ccc3c(c2)nc(CCN2CCCCC2)n3C)c1,-2,2,7,-4,-3,x
CCOc1cc2[nH]c(=S)n(Cc3ccc(C(=O)NCCCN(CC)CC)cc3)c(=O)c2cc1OCC,25,-25,30*,-5,-9,5
NC(N)=NS(=O)(=O)c1ccc(NC(=S)NC(=O)c2sc3ccccc3c2Cl)cc1,9,-9,29*,-4,-2,5
COc1ccc(-c2cc3c(=O)n(CC(=O)NCc4ccc(F)cc4)ncn3n2)cc1,8,-8,101*,-1,50*,u
CCN(CC)c1nc(NN)nc(Nc2ccc(C)c(Cl)c2)n1,8,-8,42*,-1,-1,u
CC(Sc1nnc2c(n1)[nH]c1ccccc12)C(=O)NC1CCCCC1 (stereo not drawn),14,-14,22*,-5,0,2
Cc1ccc(NC(=O)c2sc3ncn(CC(=O)N4CCN(c5ccccn5)CC4)c(=O)c3c2C)cc1F,68,-68,10,-1,-4,x
CSc1ccc(-c2sc(Nc3ccccc3)n[n+]2-c2ccccc2)cc1,8,-8,0,-21,1,x
O=C(CSc1nccc(-c2cccs2)n1)Nc1ccc(Cl)cc1,5,-5,-8,-3,x,x
Cc1cc(NC(=O)CSc2nnc(COc3cccc(C)c3C)n2C)no1,21,-21,21*,0,x,3
Cc1ccc(NC(=O)c2nnn(CC(=O)Nc3ccc4c(c3)OCO4)c2N)cc1C,13,-13,46*,-2,-4,-1
COc1cc(NC(=O)c2cc(-c3cccnc3)nc3ccc(Br)cc23)cc(OC)c1,61,-61,63*,0,-4,1
SMILES,SR-BI HDL uptake,SR-BI DiI-HDL act,dFosB act-1,CAL PDZ FP-1,CAL PDZ FP-2,dFosB act-2
COc1ccc(-c2cc3c(=O)n(CC(=O)Nc4cccc(Cl)c4)ncn3n2)cc1,-2,2,42*,-2,-1,2
O=C(Nc1ccc(Cl)cc1Cl)NC1CCN(S(=O)(=O)c2ccc(F)cc2)CC1,15,-15,55*,-2,-9,1
CCn1c(SCc2cccc(OC)c2)nc2ccccc2c1=O,30,-30,-7,-2,-3,x
CC1CCCCC1NC(=O)C1CCN(C(=O)NC2CCCCC2)CC1 (stereo not drawn),-3,3,-3,-3,0,x
CC(=O)N1CCN(c2ccc(NC(=O)c3ccc4ccccc4c3)cc2)CC1,38,-38,-9,-2,-1,x
CCCCn1c(N)c(-c2nc3ccccc3o2)c2c([N+](=O)[O-])nn(C)c(=O)c21,9,-9,-15,-2,-6,x
C[C@H](CO)N1C[C@H](C)[C@@H](CN(C)C)Oc2c(NC(=O)CCC(F)(F)F)cccc2C1=O,2,-2,0,0,0,x
Cc1ccc(S(=O)(=O)N2CCCC(C(=O)NCCc3ccccc3)C2)cc1 (stereo not drawn),-11,11,-8,0,13,x
C#CCn1c(=NC(=O)c2ccc(S(=O)(=O)N3CCCc4ccccc43)cc2)sc2cc(S(N)(=O)=O)ccc21,10,-10,59*,-2,-2,2
Cc1nc2sccn2c(=O)c1Cl,-17,17,9,-2,0,x
Cc1nn(CC(=O)NCC(C)c2ccccc2)c(=O)c2cc(-c3ccccc3)nn12 (stereo not drawn),12,-12,-2,-1,0,x
Cc1noc(C)c1COc1ccc(C(=O)N2CCN(S(=O)(=O)c3ccc(F)cc3)CC2)cc1,4,-4,-6,0,1,x
CCCCCCCCCCCC1N=C(N)NC(CCCO)=C1C(=O)OC (stereo not drawn),-3,3,42*,-1,-2,u
Fc1ccccc1N1CCN(C2CCCN(Cc3ccccc3C(F)(F)F)C2)CC1 (stereo not drawn),62,-62,-6,-1,x,x
CC(=O)c1c(C)n(CC(=O)NCc2ccco2)c2ccccc12,x,x,-4,0,1,x
O=C(O)c1cccc(NC(=O)c2cc(S(=O)(=O)N3CCOCC3)cs2)c1,-10,10,2,-2,-3,x
Cn1c(N)c(C(=O)COC(=O)Cc2ccc(Br)cc2)c(=O)n(C)c1=O,-17,17,0,-3,-2,x
CC(=O)Nc1ccc(S(=O)(=O)NCCS(=O)(=O)N2CCN(c3ccccc3F)CC2)cc1,4,-4,22*,-2,0,2
Clc1ccc(Cn2cc(/C=N/n3cnnc3)c3ccccc32)c(Cl)c1,36,-36,25*,-1,5,3
O=C(C[C@H]1C/C=C\C[C@@H](Cc2ccc(F)cc2)C(=O)O[C@@H](c2ccccc2)CNC1=O)N[C@@H](CO)Cc1ccccc1,19,-19,49*,0,-1,3

# Screening results: PubChem, Broad Institute
